Experimental findings from ChEMBL document CHEMBL1142703, “Novel ligands for the chemokine receptor-3 (CCR3): a receptor-modeling study based on 5D-QSAR” (J Med Chem, 2005) are described below.

The test addresses T1, C-C chemokine receptor type 3 (Homo sapiens, UniProt P51677).
T1 sequence (P51677 whole entry): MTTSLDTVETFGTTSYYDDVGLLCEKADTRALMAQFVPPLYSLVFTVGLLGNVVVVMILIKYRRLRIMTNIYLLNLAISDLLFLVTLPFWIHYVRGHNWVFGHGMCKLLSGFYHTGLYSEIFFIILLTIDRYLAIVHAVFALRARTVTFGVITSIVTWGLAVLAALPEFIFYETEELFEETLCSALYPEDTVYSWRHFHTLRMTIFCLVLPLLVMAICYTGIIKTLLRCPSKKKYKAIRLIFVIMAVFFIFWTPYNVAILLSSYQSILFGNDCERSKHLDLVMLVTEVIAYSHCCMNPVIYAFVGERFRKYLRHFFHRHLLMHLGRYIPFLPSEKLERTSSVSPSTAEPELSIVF
Briefly: Inhibition of [125I]eotaxin-1 binding to human chemokine receptor (hCCR3-C1). In short, it runs like this:
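K562 leukemia myelogenic blast cells transfected with human CCR3 (hCCR3-C1). Binding of the radioligand 125I-eotaxin-1 was measured in a scintillation proximity format. Controls: specific binding with no displacer added, and nonspecific binding with unlabeled eotaxin or test compound added. Bound radioactivity was counted by scintillation. Ki was obtained by iterative fitting of the data to a law-of-mass-action model.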
As a reminder, the Ki is a dissociation constant, usually derived from enzyme kinetics or from competition with a known ligand. Low readings indicate higher affinity, high ones lower affinity. For the compound `CN1CCN(C(CNC(=O)Nc2cc(Cl)cc(Cl)c2)c2ccc(C(F)(F)F)cc2)CC1` (stereo unspecified), the Ki came to 5.18 µM.
Next, `CN1CCN(C(CNC(=O)Nc2cc(Cl)cc(Cl)c2)c2ccc(N(C)C)cc2)CC1` (stereo unspecified): 3.81 µM; `COc1ccccc1C(CNC(=O)Nc1ccc(F)cc1)N1CCN(C2CCCCC2)CC1` (stereo unspecified): 5.38 µM.
Consider `Cc1ccc(NC(=O)NCC(c2ccccc2)N2CCN(c3ccccc3)CC2)cc1` (stereo unspecified), for which the Ki was determined as 8.02 µM.
With `O=C(NCC(c1ccccc1)N1CCN(c2ccccc2)CC1)Nc1ccc(F)cc1` (stereo unspecified), the Ki was found to be 5.55 µM.
For the compound `Cc1ccc(NC(=O)NCC(c2ccc(C(F)(F)F)cc2)N2CCN(C)CC2)cc1` (stereo unspecified), the Ki was 10.7 µM. Against the preceding compound, the Ki is about 1.9-fold higher.
As for `CC(C)(C)c1ccc(C(CNC(=O)Cc2ccc(C(F)(F)F)cc2)N2CCN(C3CCCCC3)CC2)cc1` (stereo unspecified), the Ki turned out to be 10.3 µM.
In turn, `CC(C)(C)c1ccc(C(CNC(=O)Cc2ccccc2)N2CCN(c3ccccc3)CC2)cc1` (stereo unspecified) gave a Ki of 11.2 µM.
The compound `CN1CCN(C(CNCCc2ccc(C(F)(F)F)cc2)c2ccccc2)CC1` (stereo unspecified) showed a Ki of 8.97 µM.
`COc1ccc(NC(=O)NCC(c2ccccc2)N2CCN(C3CCCCC3)CC2)cc1` (stereo unspecified) came in with a Ki of 9.83 µM.
`Cc1ccc(CCNCC(c2ccccc2)N2CCN(C)CC2)cc1` (stereo unspecified) showed a Ki of 11.6 µM.
